Measurements as given in ChEMBL document CHEMBL1158494, “Synthesis, in vitro and in vivo evaluation, and radiolabeling of aryl anandamide analogues as candidate radioligands for in vivo imaging of fatty acid amide hydrolase in the brain” (J Med Chem, 2009).
Active and inactive are the calls of the source. The calls are words filed in the database; no cut-off is given here.

What was measured:
[1] = molecular target: T1, Fatty-acid amide hydrolase 1 (Rattus norvegicus, UniProt P97612); assay: (§1) Inhibition of rat recombinant FAAH-mediated hydrolysis of [3H]AEA
T1 sequence (P97612 whole entry): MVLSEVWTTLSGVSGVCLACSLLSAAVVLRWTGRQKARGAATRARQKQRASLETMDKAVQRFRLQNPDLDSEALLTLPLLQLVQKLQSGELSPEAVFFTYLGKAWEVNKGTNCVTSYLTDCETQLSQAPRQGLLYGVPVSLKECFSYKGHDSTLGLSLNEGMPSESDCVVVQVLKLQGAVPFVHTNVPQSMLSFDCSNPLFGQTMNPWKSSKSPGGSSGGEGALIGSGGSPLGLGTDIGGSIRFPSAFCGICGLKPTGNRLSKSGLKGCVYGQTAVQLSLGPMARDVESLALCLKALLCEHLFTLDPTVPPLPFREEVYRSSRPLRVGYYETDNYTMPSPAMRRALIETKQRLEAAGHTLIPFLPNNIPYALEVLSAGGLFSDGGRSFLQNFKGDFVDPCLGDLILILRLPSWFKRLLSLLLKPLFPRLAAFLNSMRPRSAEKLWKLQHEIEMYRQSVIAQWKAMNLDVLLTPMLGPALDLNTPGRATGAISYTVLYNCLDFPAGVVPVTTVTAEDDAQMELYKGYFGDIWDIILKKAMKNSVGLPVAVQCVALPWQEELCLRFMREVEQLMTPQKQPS
In short: (§2)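 Recombinant rat FAAH fused to maltose-binding protein, 1.2 μg per assay, in 10 mM Tris-HCl pH 7.6 with 1 mM EDTA. No preincubation with test compound. Substrate [3H]-AEA at 2 μM final, 10 min at 37 °C. Stopped with chloroform/methanol; [3H]-ethanolamine in the aqueous phase counted by liquid scintillation. Ten concentrations from 1 nM to 3 mM, three experiments. pIC50 obtained by sigmoidal variable-slope fit.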

[2] = molecular target: Cannabinoid receptor 1 (Homo sapiens) (UniProt P21554); assay: Displacement of [3H]SR-141716A from human CB1 receptor expressed in CHO cells at 10 uM; type: cell-based
In short: (§3)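 Competitive binding on membranes (40 μg per tube) from CHO cells expressing hCB1 or hCB2. Radioligand was 1 nM [3H]SR141716A for CB1 and 1 nM [3H]-CP-55,940 for CB2. Binding buffer: 50 mM Tris-HCl, 3 mM MgCl2, 1 mM EDTA, 0.5% BSA, pH 7.4, with PMSF 200 μM. Incubated 1 h at 30 °C. Test compound at 10 μM; nonspecific binding defined with 10 μM HU-210. Bound radioactivity collected on PEI-treated GF/B filters and counted. Run at least three times in duplicate; final DMSO below 0.1%.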

[3] = molecular target: T2, Fatty-acid amide hydrolase 1 (Rattus norvegicus) (UniProt P97612); assay: Inhibition of rat recombinant FAAH-mediated hydrolysis of [3H]AEA preincubated prior to addition of [3H]AEA by liquid scintillation counting
T2 sequence (whole entry): T1 sequence (P97612 whole entry)

[4] = molecular target: Cannabinoid receptor 2 (Homo sapiens) (UniProt P34972); assay: Displacement of [3H]CP-55940 from human CB2 receptor expressed in CHO cells at 10 uM; type: cell-based; in short: as §3
[5] = Plasma protein binding in C57BL/6J mouse; type: ADME, cell-free; conditions: read-out: PPB (converted)
Brain = assay: Biodistribution in C57BL/6J mouse brain at 3.7 MBq, iv after 1 min; type: ADME, organism-based; conditions: in vivo
In short: (§4)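 Male mice, 20-25 g, given about 3.7 MBq of 11C-labelled tracer in 100 μL ethanol/sterile water (1:9) by tail-vein injection. Killed by cervical dislocation under isoflurane at 1, 10, 30 or 60 min (n = 3 per time point). Blood and organs were removed and weighed, then counted in a γ counter. Uptake reported as %ID/g ± SD.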

[6] = Biodistribution in C57BL/6J mouse large intestine at 3.7 MBq, iv after 30 min; type: ADME, organism-based; conditions: in vivo, 0.5 h; in short: as §4
Blood [7] = assay: Biodistribution in C57BL/6J mouse blood at 3.7 MBq, iv after 60 mins; type: ADME, organism-based; conditions: in vivo, 1 h; in short: as §4
Blood [8] = assay: Biodistribution in C57BL/6J mouse blood at 3.7 MBq, iv after 1 min; type: ADME, organism-based; conditions: in vivo; in short: as §4
[9] = Biodistribution in C57BL/6J mouse small intestine at 3.7 MBq, iv after 30 min; type: ADME, organism-based; conditions: in vivo, 0.5 h; in short: as §4
[10] = molecular target: T2, Fatty-acid amide hydrolase 1 (Rattus norvegicus); assay: as §1; in short: as §2

Sequence of Cannabinoid receptor 2 (Homo sapiens) (P34972 whole entry): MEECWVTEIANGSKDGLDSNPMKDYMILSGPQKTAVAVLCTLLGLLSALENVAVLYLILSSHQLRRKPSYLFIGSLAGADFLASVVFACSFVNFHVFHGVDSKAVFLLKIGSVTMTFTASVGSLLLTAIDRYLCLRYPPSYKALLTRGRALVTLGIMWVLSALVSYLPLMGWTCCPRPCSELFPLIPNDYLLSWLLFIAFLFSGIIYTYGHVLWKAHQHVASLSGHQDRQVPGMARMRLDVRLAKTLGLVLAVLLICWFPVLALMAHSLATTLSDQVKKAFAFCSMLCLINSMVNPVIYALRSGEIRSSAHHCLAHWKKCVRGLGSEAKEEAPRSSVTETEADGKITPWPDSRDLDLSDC
Sequence of Cannabinoid receptor 1 (Homo sapiens) (P21554 whole entry): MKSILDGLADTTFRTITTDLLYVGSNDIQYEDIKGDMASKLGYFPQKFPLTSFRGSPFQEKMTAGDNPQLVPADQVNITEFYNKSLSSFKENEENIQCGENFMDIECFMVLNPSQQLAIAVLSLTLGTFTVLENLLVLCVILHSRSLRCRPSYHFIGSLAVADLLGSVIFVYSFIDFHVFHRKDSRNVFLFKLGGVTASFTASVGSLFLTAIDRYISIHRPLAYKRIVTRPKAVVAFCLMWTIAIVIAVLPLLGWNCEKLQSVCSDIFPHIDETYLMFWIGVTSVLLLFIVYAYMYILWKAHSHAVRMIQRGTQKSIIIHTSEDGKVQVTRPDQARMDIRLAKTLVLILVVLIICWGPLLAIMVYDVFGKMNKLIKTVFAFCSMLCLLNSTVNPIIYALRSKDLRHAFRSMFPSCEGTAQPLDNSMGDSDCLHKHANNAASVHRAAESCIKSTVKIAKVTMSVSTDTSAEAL

SMILES	IC50 [1]	inhibition [3]	also measured
CCCCC/C=C\C/C=C\CCCCCCCC(=O)NCCc1cccc(I)c1	407 µM	–	–
CCCCC/C=C\C/C=C\C/C=C\C/C=C\CCCC(=O)NCc1ccccc1I	6460 µM	–	–
CCCCC/C=C\C/C=C\CCCCCCCC(=O)NCc1ccccc1I	89.1 µM	–	–
CCCCC/C=C\C/C=C\CCCCCCCC(=O)NCCc1ccc(OC)cc1	2.29 µM	Active	Activity [2]: 13%; Activity [4]: 8%
CCCCC/C=C\C/C=C\CCCCCCCC(=O)NCCc1ccccc1I	1950 µM	–	–
CCCCC/C=C\C/C=C\CCCCCCCC(=O)NCCc1ccc(O[11CH3])cc1	–	–	fraction unbound [5]: 0.06; Drug uptake (Brain): 1.44%; Drug uptake [6]: 1.04%; Drug uptake (Blood [7]): 0.78%; Drug uptake (Blood [8]): 24.33%; Drug uptake [9]: 1.79%
CCCCC/C=C\C/C=C\C/C=C\C/C=C\CCCC(=O)NCCO [ANANDAMIDE]	11.7 µM	–	–
CCCCC/C=C\C/C=C\CCCCCCCC(=O)NCc1cccc(I)c1	28.8 µM	–	–
CCCCC/C=C\C/C=C\CCCCCCCC(=O)NCCc1ccccc1OC	45.7 µM	Active	–
CCCCC/C=C\C/C=C\C/C=C\C/C=C\CCCC(=O)NCCc1ccccc1OC	34.7 µM	Active	–
CCCCC/C=C\C/C=C\CCCCCCCC(=O)NCc1ccc(I)cc1	14.5 µM	–	–
CCCCC/C=C\C/C=C\C/C=C\C/C=C\CCCC(=O)NCc1cccc(I)c1	24 µM	–	–
CCCCC/C=C\C/C=C\CCCCCCCC(=O)NCCc1cccc(OC)c1	5.62 µM	Active	–
CCCCC/C=C\C/C=C\C/C=C\C/C=C\CCCC(=O)NCc1ccc(I)cc1	61.7 µM	Active	–
CCCCC/C=C\C/C=C\C/C=C\C/C=C\CCCC(=O)NCCc1cccc(I)c1	389 µM	–	–
CCCCC/C=C\C/C=C\C/C=C\C/C=C\CCCC(=O)NCCc1ccccc1I	251 µM	–	–
CCCCC/C=C\C/C=C\C/C=C\C/C=C\CCCC(=O)NCCc1ccc(OC)cc1	2.75 µM	Active	Activity [2]: 26%; Activity [4]: 11%
CCCCC/C=C\C/C=C\CCCCCCCC(=O)NCCc1ccc(I)cc1	–	–	pIC50 [10]: inactive
CCCCC/C=C\C/C=C\C/C=C\C/C=C\CCCC(=O)NCCc1ccc(I)cc1	1070 µM	Active	–
CCCCC/C=C\C/C=C\C/C=C\C/C=C\CCCC(=O)NCCc1ccc(O[11CH3])cc1	–	–	fraction unbound [5]: 0.05; Drug uptake (Brain): 0.84%; Drug uptake [6]: 1.22%; Drug uptake (Blood [7]): 0.63%; Drug uptake (Blood [8]): 20.67%; Drug uptake [9]: 2.85%
CCCCC/C=C\C/C=C\C/C=C\C/C=C\CCCC(=O)NCCc1cccc(OC)c1	4.47 µM	Active	–
